Values after ≈ are worked out from the molar mass of the structure shown.
What was measured:
Format in all cases: functional
Bacillus subtilis = test: Antimicrobial activity against Bacillus subtilis after 16 to 18 hrs by serial dilution method
Method in brief: (§1)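 Serial dilutions of each compound, each inoculated with one standard drop of the prepared test culture. Incubation was 16–18 h at 37 °C. MIC was read as the highest dilution giving clear fluid with no turbidity.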

Pseudomonas aeruginosa = test: Antimicrobial activity against Pseudomonas aeruginosa after 16 to 18 hrs by serial dilution method; method in brief: as §1
Escherichia coli = test: Antimicrobial activity against Escherichia coli after 16 to 18 hrs by serial dilution method; method in brief: as §1
Candida albicans = test: Antimicrobial activity against Candida albicans after 16 to 18 hrs by serial dilution method; method in brief: as §1
Staphylococcus aureus = test: Antimicrobial activity against Staphylococcus aureus after 16 to 18 hrs by serial dilution method; method in brief: as §1

Row | SMILES | MIC (Bacillus subtilis) [µg/mL] | MIC (Pseudomonas aeruginosa) [µg/mL] | MIC (Escherichia coli) [µg/mL] | MIC (Candida albicans) [µg/mL] | MIC (Staphylococcus aureus) [µg/mL]
1 | COc1ccc(-c2nnc(-c3cc(Cl)ccc3Br)o2)c(F)c1 | 6 (≈ 15.6 µM) | 6 (≈ 15.6 µM) | 6 (≈ 15.6 µM) | 3 (≈ 7.82 µM) | 6 (≈ 15.6 µM)
2 | COc1ccc(-c2nnc(-c3cc(F)cc(F)c3)o2)c(F)c1 | 6 (≈ 19.6 µM) | 6 (≈ 19.6 µM) | 6 (≈ 19.6 µM) | 6 (≈ 19.6 µM) | 6 (≈ 19.6 µM)
3 | COc1ccc(-c2nnc(-c3ccc(Cl)nc3)o2)c(F)c1 | 6 (≈ 19.6 µM) | 12.5 (≈ 40.9 µM) | 6 (≈ 19.6 µM) | 6 (≈ 19.6 µM) | 12.5 (≈ 40.9 µM)
4 | COc1ccc(-c2nnc(-c3cccc(Br)c3C)o2)c(F)c1 | 6 (≈ 16.5 µM) | 3 (≈ 8.26 µM) | 3 (≈ 8.26 µM) | 6 (≈ 16.5 µM) | 6 (≈ 16.5 µM)
5 | COc1ccc(-c2nnc(-c3cc(C)on3)o2)c(F)c1 | 12.5 (≈ 45.4 µM) | 6 (≈ 21.8 µM) | 6 (≈ 21.8 µM) | 3 (≈ 10.9 µM) | 12.5 (≈ 45.4 µM)
6 | COc1ccc(-c2nnc(-c3c([N+](=O)[O-])ccc(F)c3F)o2)c(F)c1 | 6 (≈ 17.1 µM) | 6 (≈ 17.1 µM) | 12.5 (≈ 35.6 µM) | 6 (≈ 17.1 µM) | 6 (≈ 17.1 µM)
7 | COc1ccc(-c2nnc(-c3cnc4ccccc4c3)o2)c(F)c1 | 6 (≈ 18.7 µM) | 6 (≈ 18.7 µM) | 6 (≈ 18.7 µM) | 6 (≈ 18.7 µM) | 6 (≈ 18.7 µM)
8 | COc1ccc(-c2nnc(-c3ccc(F)c(F)c3F)o2)c(F)c1 | 6 (≈ 18.5 µM) | 3 (≈ 9.25 µM) | 3 (≈ 9.25 µM) | 6 (≈ 18.5 µM) | 6 (≈ 18.5 µM)
9 | COc1ccc(-c2nnc(-c3cccc(C#N)c3)o2)c(F)c1 | 6 (≈ 20.3 µM) | 6 (≈ 20.3 µM) | 6 (≈ 20.3 µM) | 6 (≈ 20.3 µM) | 6 (≈ 20.3 µM)
10 | NC(=O)N/N=C/c1ccc([N+](=O)[O-])o1 [NITROFURAZONE] | 12.5 (≈ 63.1 µM) | 12.5 (≈ 63.1 µM) | 6 (≈ 30.3 µM) | – | 12.5 (≈ 63.1 µM)
11 | COc1ccc(-c2nnc(-c3cccc(C)c3C)o2)c(F)c1 | 6 (≈ 20.1 µM) | 12.5 (≈ 41.9 µM) | 6 (≈ 20.1 µM) | 6 (≈ 20.1 µM) | 6 (≈ 20.1 µM)
12 | COc1ccc(-c2nnc(-c3ccc([N+](=O)[O-])c(F)c3)o2)c(F)c1 | 6 (≈ 18 µM) | 6 (≈ 18 µM) | 6 (≈ 18 µM) | 6 (≈ 18 µM) | 6 (≈ 18 µM)
13 | OC(Cn1cncn1)(Cn1cncn1)c1ccc(F)cc1F [FLUCONAZOLE] | – | – | – | 6 (≈ 19.6 µM) | –
14 | COc1ccc(-c2nnc(-c3ccccc3C(F)(F)F)o2)c(F)c1 | 6 (≈ 17.7 µM) | 6 (≈ 17.7 µM) | 6 (≈ 17.7 µM) | 6 (≈ 17.7 µM) | 6 (≈ 17.7 µM)
15 | COc1ccc(-c2nnc(-c3ccc(F)cc3)o2)c(F)c1 | 6 (≈ 20.8 µM) | 6 (≈ 20.8 µM) | 12.5 (≈ 43.4 µM) | 6 (≈ 20.8 µM) | 6 (≈ 20.8 µM)

— ChEMBL document CHEMBL1154831, “Synthesis, characterization and biological activity of some new 1,3,4-oxadiazole bearing 2-flouro-4-methoxy phenyl moiety” (2010)
